Source: ChEMBL document CHEMBL4706495, “A novel class of small molecule inhibitors with radioprotective properties” (Eur J Med Chem, 2020)

Tests used:
MCF7 [1] = assay: Cytotoxicity against human MCF7 cells assessed as cell viability at 10 uM measured after 48 hrs by WST-1 assay relative to control; assay type: functional; conditions: read-out: Activity
Summary of the method: (§1)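 Ten-line human panel (9 cancer, 1 non-cancerous). Cells were seeded at a pre-established optimal density (500–30 × 10³ per well) and settled overnight. Compounds came from 10 mM DMSO stocks and were tested at two concentrations. WST-1 readout followed the manufacturer's protocol at the end of cultivation. Viability is expressed as % of untreated control cells, mean of three independent experiments.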

MOLT-4 [2] = assay: Radioprotective activity against gamma irradiation-induced apoptosis in human MOLT-4 cells assessed as viable cells at 100 uM pretreated with compound for 1 hr followed by gamma irradiation and measured after 24 hrs by annexinV/propidium iodide staining based flow cytometry (reference value: 40 %); assay type: functional; conditions: MOLT-4, light or radiation study, time 25 hrs, read-out: Activity
MOLT-4 [3] = assay: Cytotoxicity against human MOLT-4 cells assessed as cell viability at 100 uM measured after 48 hrs by WST-1 assay relative to control; assay type: functional; conditions: read-out: Activity; summary of the method: as §1
A549 [4] = assay: Cytotoxicity against human A549 cells assessed as maximum tolerated concentration incubated for 24 hrs by MTT assay; assay type: functional
Summary of the method: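 A-549 cells in DMEM with 10% FBS and 1% penicillin-streptomycin, left to attach overnight. Compounds made up in PBS, serially diluted in DMEM, incubated 24 h, then viability read by MTT reduction against untreated controls on each plate. MTC taken as the highest concentration showing no significant difference from non-treated control (t-test).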

SAOS-2 [5] = assay: Cytotoxicity against human SAOS-2 cells assessed as cell viability at 100 uM measured after 48 hrs by WST-1 assay relative to control; assay type: functional; conditions: read-out: Activity; summary of the method: as §1
A549 [6] = assay: Cytotoxicity against human A549 cells assessed as cell viability at 100 uM measured after 48 hrs by WST-1 assay relative to control; assay type: functional; conditions: read-out: Activity; summary of the method: as §1
A2780 [7] = assay: Cytotoxicity against human A2780 cells assessed as cell viability at 10 uM measured after 48 hrs by WST-1 assay relative to control; assay type: functional; conditions: read-out: Activity; summary of the method: as §1
A549 [8] = assay: Cytotoxicity against human A549 cells assessed as cell viability at 10 uM measured after 48 hrs by WST-1 assay relative to control; assay type: functional; conditions: read-out: Activity; summary of the method: as §1
MCF7 [9] = assay: Cytotoxicity against human MCF7 cells assessed as cell viability at 100 uM measured after 48 hrs by WST-1 assay relative to control; assay type: functional; conditions: read-out: Activity; summary of the method: as §1
A2780 [10] = assay: Cytotoxicity against human A2780 cells assessed as cell viability at 100 uM measured after 48 hrs by WST-1 assay relative to control; assay type: functional; conditions: read-out: Activity; summary of the method: as §1
HeLa [11] = assay: Cytotoxicity against human HeLa cells assessed as cell viability at 10 uM measured after 48 hrs by WST-1 assay relative to control; assay type: functional; conditions: read-out: Activity; summary of the method: as §1
HT-29 [12] = assay: Cytotoxicity against human HT-29 cells assessed as cell viability at 100 uM measured after 48 hrs by WST-1 assay relative to control; assay type: functional; conditions: read-out: Activity; summary of the method: as §1
A549 [13] = assay: Cytotoxicity against human A549 cells assessed as reduction in cell viability incubated for 24 hrs by MTT assay; assay type: functional, cell-based; conditions: A549, 24 h
Summary of the method: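 A-549 cells in DMEM with 10% FBS and 1% penicillin-streptomycin were attached overnight. Compounds were prepared in PBS and serially diluted in DMEM, then incubated 24 h. Viability was read by colorimetric MTT reduction against an untreated control on each plate (100%). IC50 came from four-parameter nonlinear regression of the log concentration-response curve, mean ± SEM. MTC is the highest concentration not differing from control (t-test).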

[14] = Cytotoxicity against human MRC5 cells assessed as cell viability at 100 uM measured after 48 hrs by WST-1 assay relative to control; assay type: cell-based; conditions: read-out: Activity; summary of the method: as §1
HT-29 [15] = assay: Cytotoxicity against human HT-29 cells assessed as cell viability at 10 uM measured after 48 hrs by WST-1 assay relative to control; assay type: functional; conditions: read-out: Activity; summary of the method: as §1
HeLa [16] = assay: Cytotoxicity against human HeLa cells assessed as cell viability at 100 uM measured after 48 hrs by WST-1 assay relative to control; assay type: functional; conditions: read-out: Activity; summary of the method: as §1
PANC-1 [17] = assay: Cytotoxicity against human PANC-1 cells assessed as cell viability at 10 uM measured after 48 hrs by WST-1 assay relative to control; assay type: functional; conditions: read-out: Activity; summary of the method: as §1
MOLT-4 [18] = assay: Cytotoxicity against human MOLT-4 cells assessed as cell viability at 10 uM measured after 48 hrs by WST-1 assay relative to control; assay type: functional; conditions: read-out: Activity; summary of the method: as §1
Jurkat [19] = assay: Cytotoxicity against human Jurkat cells assessed as cell viability at 10 uM measured after 48 hrs by WST-1 assay relative to control; assay type: functional; conditions: read-out: Activity; summary of the method: as §1
Jurkat [20] = assay: Cytotoxicity against human Jurkat cells assessed as cell viability at 100 uM measured after 48 hrs by WST-1 assay relative to control; assay type: functional; conditions: read-out: Activity; summary of the method: as §1
PANC-1 [21] = assay: Cytotoxicity against human PANC-1 cells assessed as cell viability at 100 uM measured after 48 hrs by WST-1 assay relative to control; assay type: functional; conditions: read-out: Activity; summary of the method: as §1
SAOS-2 [22] = assay: Cytotoxicity against human SAOS-2 cells assessed as cell viability at 10 uM measured after 48 hrs by WST-1 assay relative to control; assay type: functional; conditions: read-out: Activity; summary of the method: as §1
[23] = Cytotoxicity against human MRC5 cells assessed as cell viability at 10 uM measured after 48 hrs by WST-1 assay relative to control; assay type: cell-based; conditions: read-out: Activity; summary of the method: as §1
[24] = Toxicity in C57Bl/6 mouse assessed as average body weight at 100 mg/kg, ip measured after 30 days (reference value: 27 +/ 3.2 g); assay type: organism-based; conditions: in vivo, 720 h, time 30 day
Mus musculus [25] = assay: Radioprotective activity in C57Bl/6 mouse assessed as average body weight at 100 mg/kg, ip administered 5 min prior to gamma-irradation at 8.5 Gy and measured immediately (reference value: 25.4 +/- 2.6 g); assay type: functional
Mus musculus [26] = assay: Radioprotective activity in C57Bl/6 mouse assessed as average body weight at 100 mg/kg, ip administered 5 min prior to gamma-irradation at 8.5 Gy and measured after 30 days; assay type: functional
[27] = Toxicity in C57Bl/6 mouse assessed as average body weight at 100 mg/kg, ip and measured immediately (reference value: 26.3 +/- 2.4 g); assay type: organism-based; conditions: in vivo
[28] = Toxicity in C57Bl/6 mouse assessed as adverse effects at 100 mg/kg, ip measured after 30 days; assay type: organism-based; conditions: in vivo, 720 h, time 30 day
Summary of the method: (§2)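 Safety in C57Bl/6 mice (27 ± 3 g) given a single 100 mg/kg i.p. injection without irradiation. Deaths, adverse effects and body weight followed over 30 days against an untreated control group. Weight reported as change from day 0.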

[29] = Toxicity in C57Bl/6 mouse assessed as change in body weight at 100 mg/kg, ip measured after 30 days (reference value: 103 +/- 12 %); assay type: organism-based; conditions: in vivo, 720 h, time 30 day
Mus musculus [30] = assay: Radioprotective activity in C57Bl/6 mouse assessed as body weight gain at 100 mg/kg, ip administered 5 min prior to gamma-irradation at 8.5 Gy measured after 30 days relative to control; assay type: functional
Mus musculus [31] = assay: Radioprotective activity in C57Bl/6 mouse assessed as median survival time at 100 mg/kg, ip administered 5 min prior to gamma-irradation at 8.5 Gy and measured after 30 days (reference value: 12 days); assay type: functional
[32] = Toxicity in C57Bl/6 mouse assessed as mouth death at 100 mg/kg, ip measured after 30 days; assay type: organism-based; conditions: in vivo, 720 h, time 30 day; summary of the method: as §2

| SMILES | viability at 10 µM (MCF7 [1]) | viability at 100 µM (MOLT-4 [2]) | viability at 100 µM (MOLT-4 [3]) | MTD (A549 [4]) | viability at 100 µM (SAOS-2 [5]) | viability at 100 µM (A549 [6]) | viability at 10 µM (A2780 [7]) | viability at 10 µM (A549 [8]) | viability at 100 µM (MCF7 [9]) | viability at 100 µM (A2780 [10]) | viability at 10 µM (HeLa [11]) | viability at 100 µM (HT-29 [12]) | IC50 (A549 [13]) | viability at 48 h, 100 µM [14] | viability at 10 µM (HT-29 [15]) | viability at 100 µM (HeLa [16]) | viability at 10 µM (PANC-1 [17]) | viability at 10 µM (MOLT-4 [18]) | viability at 10 µM (Jurkat [19]) | viability at 100 µM (Jurkat [20]) | other results |
| --- | --- | --- | --- | --- | --- | --- | --- | --- | --- | --- | --- | --- | --- | --- | --- | --- | --- | --- | --- | --- | --- |
| Cc1ccc(C(C)C)c(OCC(O)CN2CCN(CCO)CC2)c1 (configuration not stated) | 100% | 58% | 90% | 0.16 mM | 109% | 114% | 100% | 90% | 85% | 90% | 105% | 64% | 360 µM | 90% | 93% | 132% | 91% | 87% | 97% | 98% | viability at 100 µM (PANC-1 [21]): 125%; viability at 10 µM (SAOS-2 [22]): 93%; viability at 48 h, 10 µM [23]: 102% |
| COc1cccc(OC)c1OCC(O)CN1CCN(CCO)CC1 (configuration not stated) | 101% | 61% | 76% | 1.56 mM | 82% | 99% | 95% | 97% | 90% | 83% | 101% | 141% | 7810 µM | 115% | 102% | 94% | 104% | 105% | 110% | 84% | Activity [24]: 27.6 g; Activity (Mus musculus [25]): 27.3 g; Activity (Mus musculus [26]): 27.7 g; Activity [27]: 27 g; Activity [28]: Non-Toxic; Activity [29]: 102%; Activity (Mus musculus [30]): 109%; MST (Mus musculus [31]): 12 days; Activity [32]: Non-Toxic; viability at 100 µM (PANC-1 [21]): 115%; viability at 10 µM (SAOS-2 [22]): 106% |
| Cc1ccc(OCC(O)CN2CCN(CCO)CC2)cc1 (configuration not stated) | 107% | 58% | 103% | 0.29 mM | 83% | 110% | 97% | 106% | 100% | 94% | 100% | 107% | 2430 µM | 100% | 98% | 101% | 102% | 103% | 101% | 97% | viability at 100 µM (PANC-1 [21]): 99%; viability at 10 µM (SAOS-2 [22]): 102%; viability at 48 h, 10 µM [23]: 112% |
